# From ChEMBL document CHEMBL1833789, “Inhibition of xc⁻ transporter-mediated cystine uptake by sulfasalazine analogs” (Bioorg Med Chem Lett, 2011)
# Target: T1, Cystine/glutamate transporter (Homo sapiens, UniProt Q9UPY5)
# T1 sequence (Q9UPY5 whole entry): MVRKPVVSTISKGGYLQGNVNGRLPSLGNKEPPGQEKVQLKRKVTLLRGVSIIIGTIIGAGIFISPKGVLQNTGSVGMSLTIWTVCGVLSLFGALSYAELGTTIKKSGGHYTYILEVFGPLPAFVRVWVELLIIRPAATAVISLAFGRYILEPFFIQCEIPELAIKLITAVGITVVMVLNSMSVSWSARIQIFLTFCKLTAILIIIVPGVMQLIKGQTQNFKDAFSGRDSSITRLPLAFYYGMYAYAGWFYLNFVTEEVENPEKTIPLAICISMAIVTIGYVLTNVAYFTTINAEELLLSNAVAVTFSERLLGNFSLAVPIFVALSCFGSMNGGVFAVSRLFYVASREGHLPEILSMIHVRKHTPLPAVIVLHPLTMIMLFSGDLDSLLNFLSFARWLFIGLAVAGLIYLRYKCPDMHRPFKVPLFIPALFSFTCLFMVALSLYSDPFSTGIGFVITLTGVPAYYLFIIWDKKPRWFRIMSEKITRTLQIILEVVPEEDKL
# Experiment: Inhibition of xc-cystine-glutamate antiporter-mediated cystine uptake in human U87 cells using L-[14C]cystine as substrate after 15 mins by liquid scintillation counting
# Assay type: cell-based, U-87MG ATCC
# Method in brief: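 U87 human glioblastoma-astrocytoma cells, seeded at 0.067 × 10^6 per well and grown 6 days to confluency. Washed with pre-warmed sodium-free choline-chloride uptake buffer (HEPES 10 mM, pH 7.4), then given 80 µM L-[14C(U)]-cystine at 37 °C with or without inhibitor at various concentrations. Uptake stopped by three ice-cold washes, cells lysed in 0.1 N NaOH, counts normalized to protein.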
row,Structure (SMILES),IC50 [µM]
1,O=C(O)c1cc(CCc2ccc(S(=O)(=O)Nc3ccccn3)cc2)ccc1O,700
2,N[C@H](C(=O)O)c1ccc(C(=O)O)cc1,15
3,O=C(O)c1cc(/N=N/c2ccccc2)ccc1O,200
4,Nc1ccc(S(=O)(=O)Nc2ccccn2)cc1 [SULFAPYRIDINE],> 1000
5,Nc1ccc(O)c(C(=O)O)c1 [MESALAMINE],> 1000
6,O=C(O)c1cccc(C#Cc2ccccc2)c1,270
7,N[C@@H](C(=O)O)c1ccc(C(=O)O)cc1,> 1000
8,O=C(O)c1cccc(CCc2ccc(S(=O)(=O)Nc3ccccn3)cc2)c1,920
9,O=C(O)c1cc(C#Cc2ccccc2)ccc1O,150

# The next lines start with the values.
row,IC50 [µM],Structure (SMILES)
1,70,Cc1cccnc1NS(=O)(=O)c1ccc(C#Cc2ccc(O)c(C(=O)O)c2)cc1 [SUSALIMOD]
2,> 1000,COC(=O)c1cc(C#Cc2ccc(S(=O)(=O)Nc3ccccn3)cc2)ccc1O
3,70,O=C(O)c1cc(/C=C/c2ccc(S(=O)(=O)Nc3ccccn3)cc2)ccc1O
4,30,O=C(O)c1cc(/N=N/c2ccc(S(=O)(=O)Nc3ccccn3)cc2)ccc1O [SULFASALAZINE]
5,75,O=C(O)c1cccc(C#Cc2ccc(S(=O)(=O)Nc3ccccn3)cc2)c1
6,900,COC(=O)c1cc(/C=C/c2ccc(S(=O)(=O)Nc3ccccn3)cc2)ccc1O
7,30,O=C(O)c1cc(C#Cc2ccc(S(=O)(=O)Nc3ccccn3)cc2)ccc1O
8,> 1000,COC(=O)c1cc(CCc2ccc(S(=O)(=O)Nc3ccccn3)cc2)ccc1O
